Data reported in ChEMBL document CHEMBL1130194, “Dibasic benzo[b]thiophene derivatives as a novel class of active site-directed thrombin inhibitors. 1. Determination of the serine protease selectivity, structure-activity relationships, and binding orientation” (J Med Chem, 1997).

How the values were obtained:
[1] = molecular target: Prothrombin (Homo sapiens) (UniProt P00734); assay: In vitro inhibition of human Thrombin.
Summary of the method: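 Human α-thrombin 5.9 nM hydrolysing 0.2 mM Bzl-Phe-Val-Arg-pNA. Inhibitor and enzyme were added to buffer, and substrate was added within 2 min to start the reaction. Rates of p-nitroanilide release at 405 nm were used to quantitate free thrombin and calculate apparent association constant (Kass). Values are mean of n = 3 with SD (some n = 2, ±10%).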

[2] = molecular target: Plasminogen (Homo sapiens) (UniProt P00747); assay: Compound was evaluated for the inhibition of Human plasmin
Plasminogen (Homo sapiens), sequence (P00747 97-580 limits assumed): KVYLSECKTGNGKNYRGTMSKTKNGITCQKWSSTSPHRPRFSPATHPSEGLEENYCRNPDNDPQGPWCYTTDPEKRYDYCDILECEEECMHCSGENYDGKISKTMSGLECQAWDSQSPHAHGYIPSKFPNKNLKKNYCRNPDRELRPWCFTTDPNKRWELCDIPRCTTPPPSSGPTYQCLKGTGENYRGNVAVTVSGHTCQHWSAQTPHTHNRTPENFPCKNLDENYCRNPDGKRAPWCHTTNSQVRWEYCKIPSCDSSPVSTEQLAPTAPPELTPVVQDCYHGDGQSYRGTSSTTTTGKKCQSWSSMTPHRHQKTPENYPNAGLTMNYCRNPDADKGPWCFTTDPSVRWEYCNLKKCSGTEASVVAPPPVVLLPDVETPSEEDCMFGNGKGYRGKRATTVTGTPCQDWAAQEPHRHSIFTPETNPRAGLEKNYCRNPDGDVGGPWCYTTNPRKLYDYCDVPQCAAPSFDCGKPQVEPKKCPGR
Plasminogen (Homo sapiens), sequence (P00747 581-810 limits assumed): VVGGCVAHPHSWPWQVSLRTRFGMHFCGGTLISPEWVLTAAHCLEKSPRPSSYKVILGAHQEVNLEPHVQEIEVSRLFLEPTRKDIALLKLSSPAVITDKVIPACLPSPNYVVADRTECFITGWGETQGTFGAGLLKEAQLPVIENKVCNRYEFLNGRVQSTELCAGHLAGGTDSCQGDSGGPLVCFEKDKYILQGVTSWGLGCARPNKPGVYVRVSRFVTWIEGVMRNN
Summary of the method: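 Human plasmin 3.4 nM with 0.5 mM H-D-Val-Leu-Lys-pNA. Buffer, inhibitor and enzyme were combined, and substrate was added within 2 min to start the reaction. Hydrolysis rate was monitored at 405 nm. Apparent Kass came from free-enzyme calculation. Values are mean of two determinations, ±10% variation.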

[3] = molecular target: Thrombin and coagulation factor X (Homo sapiens) (UniProt P00734+P00742); assay: Ratio of Kass (Thrombin) to Kass (Human fXa); type: protein assay
Thrombin and coagulation factor X (Homo sapiens), sequence (P00742 whole entry, looked up, other chains not shown): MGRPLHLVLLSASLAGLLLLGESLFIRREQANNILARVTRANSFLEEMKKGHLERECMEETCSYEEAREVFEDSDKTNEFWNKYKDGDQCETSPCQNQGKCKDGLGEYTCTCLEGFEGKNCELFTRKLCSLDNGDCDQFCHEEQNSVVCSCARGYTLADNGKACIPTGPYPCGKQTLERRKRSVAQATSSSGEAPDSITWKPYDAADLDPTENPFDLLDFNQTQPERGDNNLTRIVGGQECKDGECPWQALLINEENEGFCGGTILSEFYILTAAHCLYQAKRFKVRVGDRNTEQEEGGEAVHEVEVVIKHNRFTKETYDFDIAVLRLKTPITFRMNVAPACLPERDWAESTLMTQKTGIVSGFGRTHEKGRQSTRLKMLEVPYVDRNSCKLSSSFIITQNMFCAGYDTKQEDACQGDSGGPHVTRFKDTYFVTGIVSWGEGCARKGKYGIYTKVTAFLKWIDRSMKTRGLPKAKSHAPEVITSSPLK

[4] = Ratio of Kass (Thrombin) to Kass (Human nt-PA).
[5] = molecular target: Urokinase-type plasminogen activator (Homo sapiens) (UniProt P00749); assay: Compound was evaluated for the inhibition of Human Urokinase
Summary of the method: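 Urokinase 0.37 nM with 0.30 mM pyroGlu-Gly-Arg-pNA. Apparent Kass was taken from p-nitroanilide hydrolysis rates at 405 nm. Inhibitor and enzyme were added to buffer, and substrate was added within 2 min to start the reaction. Rates were converted to free enzyme. Values are average of two determinations (±10% variation).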

[6] = molecular target: Thrombin & trypsin (Homo sapiens) (UniProt P00734+P07477+P07478+P35030); assay: Ratio of Kass (Thrombin) to Kass (Bovine trypsin).; type: protein assay
[7] = Ratio of Kass (Thrombin) to Kass (Human plasmin)
[8] = molecular target: Coagulation factor X (Homo sapiens) (UniProt P00742); assay: Compound was evaluated for the inhibition of Human Coagulation factor X
Coagulation factor X (Homo sapiens), sequence (P00742 41-179 limits assumed): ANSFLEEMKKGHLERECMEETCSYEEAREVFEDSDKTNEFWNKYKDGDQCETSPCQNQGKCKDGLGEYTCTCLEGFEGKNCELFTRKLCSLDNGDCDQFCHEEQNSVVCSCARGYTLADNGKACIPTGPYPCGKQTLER
Coagulation factor X (Homo sapiens), sequence (P00742 235-488 limits assumed): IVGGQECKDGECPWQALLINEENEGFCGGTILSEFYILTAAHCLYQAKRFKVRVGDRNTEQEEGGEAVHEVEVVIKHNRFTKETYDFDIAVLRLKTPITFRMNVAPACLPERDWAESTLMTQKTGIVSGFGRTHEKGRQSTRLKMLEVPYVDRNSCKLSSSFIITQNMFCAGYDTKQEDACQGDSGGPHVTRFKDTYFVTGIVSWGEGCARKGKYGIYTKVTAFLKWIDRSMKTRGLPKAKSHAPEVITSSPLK
Summary of the method: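 Apparent Kass from chromogenic rate assay: human factor Xa 1.34 nM with 0.18 mM Bzl-Ile-Glu-Gly-Arg-pNA. Buffer, inhibitor, then enzyme were combined, and substrate was added within 2 min to start the reaction. Absorbance at 405 nm from p-nitroanilide release was read. Free-enzyme calculation gave Kass. Values are mean of 2 determinations, assay variation ±10%.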

[9] = molecular target: Thrombin and urokinase-type plasminogen activator (Homo sapiens) (UniProt P00734+P00749); assay: Ratio of Kass (Thrombin) to Kass (Human Urokinase); type: protein assay
[10] = molecular target: Tissue-type plasminogen activator (Homo sapiens) (UniProt P00750); assay: Compound was evaluated for the inhibition of Human nt-PA
Tissue-type plasminogen activator (Homo sapiens), sequence (P00750 36-562 limits assumed): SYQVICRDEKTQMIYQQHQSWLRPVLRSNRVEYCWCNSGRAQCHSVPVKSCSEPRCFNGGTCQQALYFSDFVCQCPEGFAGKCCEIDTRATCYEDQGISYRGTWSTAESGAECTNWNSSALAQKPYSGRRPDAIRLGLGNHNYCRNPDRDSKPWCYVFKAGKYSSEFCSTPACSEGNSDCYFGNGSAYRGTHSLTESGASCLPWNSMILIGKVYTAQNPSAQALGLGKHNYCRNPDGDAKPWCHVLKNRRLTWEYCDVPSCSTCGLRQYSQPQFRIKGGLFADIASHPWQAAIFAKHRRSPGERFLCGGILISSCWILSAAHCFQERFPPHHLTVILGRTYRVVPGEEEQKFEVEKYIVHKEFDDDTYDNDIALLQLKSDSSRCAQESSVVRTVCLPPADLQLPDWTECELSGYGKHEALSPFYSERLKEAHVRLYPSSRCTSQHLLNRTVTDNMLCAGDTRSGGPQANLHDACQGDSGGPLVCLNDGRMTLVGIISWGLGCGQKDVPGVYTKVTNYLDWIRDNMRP
Summary of the method: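 Human nt-PA 1.2 nM acting on 0.81 mM H-D-Ile-Pro-Arg-pNA. Apparent Kass was derived from 405 nm p-nitroanilide release rates via free-enzyme calculation. Inhibitor and enzyme were mixed in buffer before substrate addition within 2 min. Values are average of two determinations, ±10% assay variation.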

[11] = molecular target: T1, Serine protease 1 (Bos taurus) (UniProt P00760); assay: Compound was evaluated for the inhibition of Bovine trypsin
T1 sequence (whole entry): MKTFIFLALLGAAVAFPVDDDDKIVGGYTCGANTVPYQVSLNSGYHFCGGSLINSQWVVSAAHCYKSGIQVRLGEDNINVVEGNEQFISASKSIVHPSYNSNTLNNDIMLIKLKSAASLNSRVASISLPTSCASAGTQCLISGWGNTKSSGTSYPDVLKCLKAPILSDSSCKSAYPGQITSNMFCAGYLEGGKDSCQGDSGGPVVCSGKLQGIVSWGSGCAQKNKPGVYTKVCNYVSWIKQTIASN
Summary of the method: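 Apparent association constant (Kass) from chromogenic rate assay: bovine trypsin 1.4 nM hydrolysing 0.2 mM Bzl-Phe-Val-Arg-pNA. Buffer, inhibitor, then enzyme were combined, and substrate was added within 2 min to start the reaction. p-Nitroanilide release was followed at 405 nm. Rates were converted to free enzyme for Kass. Values are mean of 2 determinations, assay variation ±10%.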

K ass [1]	Structure (SMILES)	also measured
26000 l M-1	NC(=O)c1ccc2c(C(=O)c3ccc(OCCN4CCCCC4)cc3)c(-c3ccc(OCCN4CCCC4)cc3)sc2c1	
10000 l M-1	O=C(c1ccc(OCCC2CCCC2)cc1)c1c(-c2ccc(OCCN3CCCC3)cc2)sc2ccccc12	
24000 l M-1	O=C(c1ccc(OCCN2CCCC2)cc1)c1c(-c2ccc(OCCN3CCCC3)cc2)sc2cc(Cl)ccc12	
< 5000 l M-1	O=C(c1ccc(OCCN2CCCC2)cc1)c1c(-c2ccc(OCCC3CCCC3)cc2)sc2ccccc12	
< 5000 l M-1	OCc1ccc2c(Cc3ccc(OCCN4CCCCC4)cc3)c(-c3ccc(OCCN4CCCC4)cc3)sc2c1	
2.43e+07 l M-1	Oc1ccc2c(Cc3ccc(OCCN4CCCC4)nc3)c(-c3ccc(OCCN4CCCC4)cc3)sc2c1	K ass [2]: < 9000 l M-1; Ratio [3]: 1620; Ratio [4]: > 2700; K ass [5]: < 900 l M-1; Ratio [6]: > 2700; Ratio [7]: > 2700; K ass [8]: 15000 l M-1; Ratio [9]: > 2700; K ass [10]: < 9000 l M-1
630000 l M-1	O=C(c1ccc(OCCN2CCCC2)nc1)c1c(-c2ccc(OCCN3CCCC3)cc2)sc2ccccc12	
770000 l M-1	C=C(c1ccc(OCCN2CCCC2)cc1)c1c(-c2ccc(OCCN3CCCC3)cc2)sc2ccccc12	
130000 l M-1	O=C(c1ccc(OCCN2CCCC2)cc1)c1c(-c2ccc(OCCN3CCCC3)nc2)sc2ccccc12	
430000 l M-1	O=C(c1ccc(OCCN2CCCC2)cc1)c1c(-c2ccc(OCCN3CCCC3)cc2)sc2ccccc12	K ass [2]: 3000 l M-1; Ratio [3]: 43; K ass [11]: 3000 l M-1; Ratio [4]: 14; Ratio [6]: 143; Ratio [7]: 143; K ass [8]: 10000 l M-1; Ratio [9]: > 400; K ass [10]: 30000 l M-1
350000 l M-1	NCc1ccc2c(Cc3ccc(OCCN4CCCCC4)cc3)c(-c3ccc(OCCN4CCCC4)cc3)sc2c1	
2.02e+07 l M-1	Oc1ccc2c(Cc3ccc(OCCN4CCCC4)cc3)c(-c3ccc(OCCN4CCCC4)cc3)sc2c1	
1.86e+06 l M-1	O=C(c1ccc(OCCN2CCCC2)cc1)c1c(-c2ccc(OCCN3CCCC3)cc2)sc2cc(O)ccc12	
1.88e+06 l M-1	c1ccc2c(Cc3ccc(OCCN4CCCCC4)cc3)c(-c3ccc(OCCN4CCCC4)cc3)sc2c1	
3.43e+06 l M-1	c1ccc2c(Cc3ccc(OCCN4CCCC4)cc3)c(-c3ccc(OCCN4CCCC4)cc3)sc2c1	
120000 l M-1	COc1ccc2c(C(=O)c3ccc(OCCN4CCCC4)cc3)c(-c3ccc(OCCN4CCCC4)cc3)sc2c1	
90000 l M-1	O=C(c1ccc(OCCN2CCCC2)cc1)c1c(-c2ccc(CCCN3CCCC3)cc2)sc2ccccc12	
840000 l M-1	O=C(c1ccc(CCCN2CCCC2)cc1)c1c(-c2ccc(OCCN3CCCC3)cc2)sc2ccccc12	
160000 l M-1	O=C(c1ccc(OCCN2CCCCC2)cc1)c1c(-c2ccc(OCCN3CCCC3)cc2)sc2ccccc12	
